The values that follow come from ChEMBL document CHEMBL1287679, “Tuning hydrophobicity of highly cationic tetradecameric Gramicidin S analogues using adamantane amino acids” (Bioorg Med Chem, 2010).

≈ marks a conversion by molar mass, not a printed value. Where a SMILES comes first, the peptide text is derived from it. [ ]: non-standard residue; d: D form. Orn = NCCC[C@H](N)C(=O)O Where only a bound is given, the exact number is not on record here.

Series [1] relates to Staphylococcus aureus. The series is described as follows: Antimicrobial activity against community acquired methicillin-resistant Staphylococcus aureus isolate 1110301146 by broth dilution method. The series is classed as functional. The gist of the method: (§1)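 Frozen (−70 °C) stocks grown at 35 °C on Columbia sheep-blood agar, suspended in physiological saline to OD595 0.1, diluted 100×; 2 µL inoculum into 50 µL cation-adjusted Mueller Hinton II broth in 96-well plates. Peptides dissolved in methanol (4 g/L), diluted in water, two-fold serial dilutions in broth (64–1 mg/L). Incubation at 35 °C, 24–48 h; MIC = lowest concentration inhibiting growth.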

Series [2] deals with Bacillus cereus. In words: Antimicrobial activity against Bacillus cereus ATCC 11778 by broth dilution method. The format is functional. A digest of the protocol: (§2)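 Stored at −70 °C, grown at 35 °C on Columbia sheep-blood agar, then suspended in physiological saline to OD 0.1 AU at 595 nm and diluted 100× in saline. 2 µL inoculum was added to 50 µL cation-adjusted Mueller Hinton II broth. Peptides in methanol (4 g/L stock) were diluted in water, then two-fold in broth (64–1 mg/L). Incubation was 35 °C for 24–48 h. MIC is the lowest concentration inhibiting growth.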

The nature of series [3]: Therapeutic index, concentration required to achieve 100% hemolysis in erythrocyte to MIC for Escherichia coli ATCC 25922. The settings on record: erythrocytes. The gist of the method:
(§3)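 Therapeutic index was taken as the concentration for 100% haemolysis divided by MIC for the given strain.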

In series [4] the test system is Staphylococcus aureus. In words: Antimicrobial activity against methicillin-resistant Staphylococcus aureus ATCC 43300 by broth dilution method. The series is classed as functional. The gist of the method:
as §1

The test system of series [5] is Enterococcus faecalis. In words: Antimicrobial activity against Enterococcus faecalis ATCC 29212 by broth dilution method. The series is classed as functional. The gist of the method: as §2
Series [6] deals with Escherichia coli. In words: Antimicrobial activity against Escherichia coli ATCC 25922 by broth dilution method. The format is functional. The gist of the method:
as §2

A short description of series [7]: Therapeutic index, concentration required to achieve 100% hemolysis in erythrocyte to MIC for Staphylococcus aureus ATCC 29213. The following applies: erythrocytes. A digest of the protocol: as §3
A short description of series [8]: Toxicity in Erythrocyte assessed as concentration required to achieve 100% hemolysis after 4 hrs. The series is classed as cell-based. The gist of the method: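 Heparinized fresh blood was centrifuged (1000g, 10 min, 10 °C). Erythrocytes were washed three times in 0.85% saline and diluted to a 1/25 packed volume. Peptides were prepared as a 1.5 mM stock in 30% DMSO/0.5 mM saline and serially two-fold diluted in triplicate rows. 1% Triton-X served as the full-lysis control. Incubation was 37 °C for 4 h, then centrifugation; supernatant was read. Value is the concentration giving 100% lysis.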

Series [9] concerns Staphylococcus aureus. The series is described as follows: Antimicrobial activity against methicillin-resistant Staphylococcus aureus N133 by broth dilution method. The format is functional. A digest of the protocol: as §1
Series [10] has as its system Staphylococcus aureus. The series is described as follows: Antimicrobial activity against Staphylococcus aureus ATCC 29213 by broth dilution method. The format is functional. A digest of the protocol: as §1
Series [11] relates to Staphylococcus aureus. The series is described as follows: Antimicrobial activity against methicillin-resistant Staphylococcus aureus ATCC 49775 by broth dilution method. The format is functional. The gist of the method:
as §1

The test system of series [12] is Staphylococcus epidermidis. The series is described as follows: Antimicrobial activity against Staphylococcus epidermidis ATCC 12228 by broth dilution method. The format is functional. The gist of the method: as §2
Series [13] relates to Pseudomonas aeruginosa. In words: Antimicrobial activity against Pseudomonas aeruginosa ATCC 27853 by broth dilution method. The format is functional. A digest of the protocol:
as §2

For series [14], the system named is Staphylococcus aureus. In words: Antimicrobial activity against methicillin-resistant Staphylococcus aureus isolate 1110301981 by broth dilution method. The series is classed as functional. The gist of the method:
as §1

The subject of series [15] is Staphylococcus aureus. The series is described as follows: Antimicrobial activity against methicillin-resistant Staphylococcus aureus N229 by broth dilution method. The series is classed as functional. The gist of the method:
as §1

Regarding `CC(C)C[C@@H]1NC(=O)[C@H](CCCN)NC(=O)[C@H](C(C)C)NC(=O)[C@H](CCCN)NC(=O)[C@@H]2CCCN2C(=O)[C@@H](Cc2ccccc2)NC(=O)[C@H](CCCN)NC(=O)[C@H](CC(C)C)NC(=O)[C@H](CCCN)NC(=O)[C@H](C(C)C)NC(=O)[C@H](CCCN)NC(=O)[C@@H]2CCCN2C(=O)[C@@H](Cc2ccccc2)NC(=O)[C@H](CCCN)NC1=O`, the minimal inhibitory concentration (MIC) was 64 µg/mL (≈ 40 µM) in [1]; 32 µg/mL (≈ 20 µM) in [2]; above 64 µg/mL in series [4]; above 64 µg/mL in series [5]; 32 µg/mL (≈ 20 µM) in series [6]; above 64 µg/mL in series [9]. In addition, the MIC in series [10] is 64 µg/mL (≈ 40 µM); in [11] it was 64 µg/mL (≈ 40 µM); in series [12], 8 µg/mL (≈ 5.01 µM); in series [13], 64 µg/mL (≈ 40 µM); in series [14], 64 µg/mL (≈ 40 µM); in [15], 64 µg/mL (≈ 40 µM). In addition, the selectivity ratio in [3] and in series [7] (read-out: Ratio) was 11.7 throughout. Moreover, the Activity in series [8] is above 500 µM.
Take `CC(C)C[C@@H]1NC(=O)[C@H](CCCN)NC(=O)[C@H](C(C)C)NC(=O)[C@H](CCCN)NC(=O)[C@@H]2CCCN2C(=O)[C@@H](Cc2ccccc2)NC(=O)[C@H](CCCN)NC(=O)[C@H](CC23CC4CC(CC(C4)C2)C3)NC(=O)[C@H](CCCN)NC(=O)[C@H](C(C)C)NC(=O)[C@H](CCCN)NC(=O)[C@@H]2CCCN2C(=O)[C@@H](Cc2ccccc2)NC(=O)[C@H](CCCN)NC1=O`: the MIC in series [1] stood at 16 µg/mL (≈ 9.47 µM); in series [2], 8 µg/mL (≈ 4.73 µM); in series [4], 8 µg/mL (≈ 4.73 µM); in [5], 32 µg/mL (≈ 18.9 µM); in [6] it was 16 µg/mL (≈ 9.47 µM); in series [9] it was 8 µg/mL (≈ 4.73 µM). Moreover, the minimum inhibitory concentration (MIC) in [10] was 16 µg/mL (≈ 9.47 µM); in [11], 8 µg/mL (≈ 4.73 µM); in series [12] it was 8 µg/mL (≈ 4.73 µM); in series [13], 16 µg/mL (≈ 9.47 µM); in [14] it was 8 µg/mL (≈ 4.73 µM); in series [15], 16 µg/mL (≈ 9.47 µM). Further, the selectivity ratio in series [3] and in series [7] (read-out: Ratio) was 7.8 each time. Besides, in series [8], the Activity stood at 125 µM.
On to `CC(C)C[C@@H]1NC(=O)[C@H](CCCN)NC(=O)[C@H](C(C)C)NC(=O)[C@H](CCCN)NC(=O)[C@@H]2CCCN2C(=O)[C@@H](Cc2ccccc2)NC(=O)[C@H](CCCN)NC(=O)[C@H](CC(C)C)NC(=O)[C@H](CCCN)NC(=O)[C@H](C23CC4CC(CC(C4)C2)C3)NC(=O)[C@H](CCCN)NC(=O)[C@@H]2CCCN2C(=O)[C@@H](Cc2ccccc2)NC(=O)[C@H](CCCN)NC1=O`, for which the minimum inhibitory concentration (MIC) was determined as 16 µg/mL (≈ 9.47 µM) in series [1]; 8 µg/mL (≈ 4.73 µM) in [2]; 8 µg/mL (≈ 4.73 µM) in series [4]; 32 µg/mL (≈ 18.9 µM) in series [5]; 16 µg/mL (≈ 9.47 µM) in [6]; 8 µg/mL (≈ 4.73 µM) in series [9]. The MIC was 16 µg/mL (≈ 9.47 µM) in [10]; 8 µg/mL (≈ 4.73 µM) in [11]; 4 µg/mL (≈ 2.37 µM) in series [12]; 8 µg/mL (≈ 4.73 µM) in [13]; 8 µg/mL (≈ 4.73 µM) in [14]; 8 µg/mL (≈ 4.73 µM) in [15]. Besides, the selectivity ratio in series [3] was determined as 15.6; in [7] (read-out: Ratio), 7.8. Further, the Activity in [8] amounted to 125 µM.
As for `CC(C)C[C@@H]1NC(=O)[C@H](CCCN)NC(=O)[C@H](C(C)C)NC(=O)[C@H](CCCN)NC(=O)[C@@H]2CCCN2C(=O)[C@@H](Cc2ccccc2)NC(=O)[C@H](CCCN)NC(=O)[C@H](CC23CC4CC(CC(C4)C2)C3)NC(=O)[C@H](CCCN)NC(=O)[C@H](C23CC4CC(CC(C4)C2)C3)NC(=O)[C@H](CCCN)NC(=O)[C@@H]2CCCN2C(=O)[C@@H](Cc2ccccc2)NC(=O)[C@H](CCCN)NC1=O`, the MIC in series [1] worked out at 16 µg/mL (≈ 8.98 µM); in [2] it was 1 µg/mL (≈ 0.561 µM); in series [4], 16 µg/mL (≈ 8.98 µM); in series [5], 8 µg/mL (≈ 4.49 µM); in series [6], 16 µg/mL (≈ 8.98 µM); in series [9], 16 µg/mL (≈ 8.98 µM). The minimal inhibitory concentration (MIC) in series [10] was 8 µg/mL (≈ 4.49 µM); in series [11], 16 µg/mL (≈ 8.98 µM); in series [12], 4 µg/mL (≈ 2.24 µM); in [13], 8 µg/mL (≈ 4.49 µM); in series [14], 16 µg/mL (≈ 8.98 µM); in [15], 16 µg/mL (≈ 8.98 µM). Further, the selectivity ratio in [3] and in [7] (read-out: Ratio) was 3.9 throughout. Also, in series [8], the Activity was determined as 31.3 µM.
For the molecule `CC(C)C[C@@H]1NC(=O)[C@H](CCCN)NC(=O)[C@H](C23CC4CC(CC(C4)C2)C3)NC(=O)[C@H](CCCN)NC(=O)[C@@H]2CCCN2C(=O)[C@@H](Cc2ccccc2)NC(=O)[C@H](CCCN)NC(=O)[C@H](CC(C)C)NC(=O)[C@H](CCCN)NC(=O)[C@H](C23CC4CC(CC(C4)C2)C3)NC(=O)[C@H](CCCN)NC(=O)[C@@H]2CCCN2C(=O)[C@@H](Cc2ccccc2)NC(=O)[C@H](CCCN)NC1=O`, the MIC in series [1] came out at 8 µg/mL (≈ 4.49 µM); in series [2], 2 µg/mL (≈ 1.12 µM); in [4], 8 µg/mL (≈ 4.49 µM); in series [5] it was 8 µg/mL (≈ 4.49 µM); in [6], 16 µg/mL (≈ 8.98 µM); in series [9], 8 µg/mL (≈ 4.49 µM). Besides, the MIC was 8 µg/mL (≈ 4.49 µM) in series [10]; 8 µg/mL (≈ 4.49 µM) in series [11]; 8 µg/mL (≈ 4.49 µM) in series [12]; 16 µg/mL (≈ 8.98 µM) in series [13]; 8 µg/mL (≈ 4.49 µM) in series [14]; 8 µg/mL (≈ 4.49 µM) in series [15]. In addition, the selectivity ratio in series [3] was 2; in series [7] (read-out: Ratio) it was 3.9. Further, in series [8], the Activity stood at 31.3 µM.
In the case of `CC(C)C[C@@H]1NC(=O)[C@H](CCCN)NC(=O)[C@H](C(C)C)NC(=O)[C@@H]2CCCN2C(=O)[C@@H](Cc2ccccc2)NC(=O)[C@H](CC(C)C)NC(=O)[C@H](CCCN)NC(=O)[C@H](C(C)C)NC(=O)[C@@H]2CCCN2C(=O)[C@@H](Cc2ccccc2)NC1=O` [GRAMICIDIN S] (cyclo(L[dF]PV[Orn]L[dF]PV[Orn])), the MIC in series [1] was determined as 16 µg/mL (≈ 14 µM); in series [2], 8 µg/mL (≈ 7.01 µM); in series [4], 8 µg/mL (≈ 7.01 µM); in series [5], 8 µg/mL (≈ 7.01 µM); in series [6] it was 64 µg/mL (≈ 56.1 µM); in series [9] it was 16 µg/mL (≈ 14 µM). The minimum inhibitory concentration (MIC) in series [10] came out at 32 µg/mL (≈ 28 µM); in series [11] it was 8 µg/mL (≈ 7.01 µM); in series [12] it was 8 µg/mL (≈ 7.01 µM); in series [13], 32 µg/mL (≈ 28 µM); in series [14], 16 µg/mL (≈ 14 µM); in [15], 8 µg/mL (≈ 7.01 µM). Also, the selectivity ratio in series [3] and in series [7] (read-out: TI) was 2 each time. In [8], the Activity was found to be 62.5 µM.
